From ChEMBL document CHEMBL1121947 (J Med Chem, 1982)

Target: GABA-A receptor; anion channel
Assay: Inhibition of [3H]GABA binding to Gamma-aminobutyric acid receptor of rat brain synaptosomal membranes
Format: cell membranes, Membrane
In short: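 Rat brain synaptic membranes (0.8–1.2 mg protein) were incubated in triplicate for 5 min at 4 °C in 0.05 M Tris-citrate pH 7.1 with 5 nM [3H]GABA, plus 1 mM GABA or 100 µM test agent. Protein was measured by Lowry.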

IC50 [µM]	Structure (SMILES)
> 100	O=C(O)[C@H]1CNC[C@@H](O)C1
12	O=C(O)[C@@H]1CCNC[C@@H]1O
> 100	O=C(O)[C@H]1CNCC[C@@H]1O
43	O=C(O)[C@@H]1CCNC[C@H]1O
> 100	O=C(O)[C@H]1CNCC[C@H]1O
> 100	CC(=O)N[C@@H]1CCNC[C@@H]1C(=O)O
> 100	CC(=O)N[C@@H]1CNC[C@H](C(=O)O)C1
0.33	O=C(O)C1CCNCC1 [ISONIPECOTIC ACID]
> 100	O=C(O)C1CCCNC1 (configuration not stated) [NIPECOTIC ACID]

Tested on: not listed separately
Assay: pKA value was determined; Experiment 2
Format: physicochemical

pKa	Structure (SMILES)
8.9	O=C(O)[C@H]1CNC[C@@H](O)C1
10	O=C(O)[C@@H]1CCNC[C@@H]1O
9.4	O=C(O)[C@H]1CNCC[C@@H]1O
9.3	O=C(O)[C@@H]1CCNC[C@H]1O
10	O=C(O)[C@H]1CNCC[C@H]1O
9.7	CC(=O)N[C@@H]1CCNC[C@@H]1C(=O)O
8.6	CC(=O)N[C@@H]1CNC[C@H](C(=O)O)C1
10.7	NCCCC(=O)O [GAMMA-AMINOBUTYRIC ACID]
10.5	O=C(O)C1CCNCC1 [ISONIPECOTIC ACID]
10.3	O=C(O)C1CCCNC1 (configuration not stated) [NIPECOTIC ACID]

Tested on: not listed separately
Assay: pKA value was determined; Experiment 1
Format: physicochemical

pKa	Structure (SMILES)
3.5	O=C(O)[C@H]1CNC[C@@H](O)C1
3.7	O=C(O)[C@@H]1CCNC[C@@H]1O
3.1	O=C(O)[C@H]1CNCC[C@@H]1O
3.6	O=C(O)[C@@H]1CCNC[C@H]1O
3.4	O=C(O)[C@H]1CNCC[C@H]1O
3.2	CC(=O)N[C@@H]1CCNC[C@@H]1C(=O)O
3	CC(=O)N[C@@H]1CNC[C@H](C(=O)O)C1
4	NCCCC(=O)O [GAMMA-AMINOBUTYRIC ACID]
3.8	O=C(O)C1CCNCC1 [ISONIPECOTIC ACID]
3.9	O=C(O)C1CCCNC1 (configuration not stated) [NIPECOTIC ACID]

Target: GABA transporter (Rattus norvegicus, UniProt P31647+P23978+P31646+P48056)
Assay: Inhibition of high affinity neuronal GABA uptake by synaptosomes of rat brain membrane
Format: functional, subcellular

IC50 [µM]	Structure (SMILES)
173	O=C(O)[C@H]1CNC[C@@H](O)C1
> 300	O=C(O)[C@@H]1CCNC[C@@H]1O
203	O=C(O)[C@H]1CNCC[C@@H]1O
> 300	O=C(O)[C@@H]1CCNC[C@H]1O
11	O=C(O)[C@H]1CNCC[C@H]1O
> 300	CC(=O)N[C@@H]1CCNC[C@@H]1C(=O)O
240	CC(=O)N[C@@H]1CNC[C@H](C(=O)O)C1
> 300	O=C(O)C1CCNCC1 [ISONIPECOTIC ACID]
